The values below come from PubChem BioAssay.

Active and inactive are the calls of the source.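 The calls were made as follows, unless noted: active = fluorescence slope after compound addition differing from the mean of all screened samples at 99.7% confidence, in either direction; inactive = the rest.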

Test [1] can be described thus: inhibitors of TNFa-induced NFkB p65 translocation, primary screen, imaging, HUVEC, MLSMR starter and 10KST1 sets (AID 438;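 active = inhibition above 20% together with a positive visual image hit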;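 also: compound added about 3h40 before a 20 min TNFalpha stimulation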;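 as to inhibition: signal is the nuclear over cytoplasmic p65 intensity ratio per well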). The note with it: HUVEC TNFa-induced p65 nuclear translocation; cell count: measured here: nuclei count (cytotoxicity indicator), at 2.08 µM; inhibition: at 2 µM, stronger effect = higher value, 0% TNFa-plus-vehicle, 100% no-TNFa wells.
The nature of test [2]: inhibitors of mutant huntingtin aggregation, primary screen, imaging, exon1htt(103Q)mCFP cells, high-content imaging (AID 483;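 active = visual image review flags a hit and inhibition of aggregation exceeds 20%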;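 also: compound exposure lasted 3 days before fixation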;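 as to nuclei count: percent of the per-plate median nuclei count of sample wells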). The settings on record: exon1htt(103Q)mCFP cell line, aggregate imaging, at 2 µM; inhibition of aggregation: stronger effect = higher value; nuclei count: measured here: cell count, toxicity.
Test [3] is described as follows: inhibitors of E-selectin induction by TNFa, primary screen, imaging, HUVEC, immunofluorescence, MLSMR starter and 10KST1 sets (AID 487;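 active = visually confirmed hit in the image check and inhibition above 20%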;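 as to inhibition: signal is fraction of cell area covered by stained E-selectin grains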;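 as to nuclei count: 100% = median nuclei count of all wells on the same plate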). The settings on record: HUVEC TNFalpha-induced E-selectin immunofluorescence imaging, at 2 µM; inhibition: stronger effect = higher value; nuclei count: measured here: cell number, toxicity.
Test [4] addresses Voltage-gated potassium channel subunit beta-2 (Rattus norvegicus) (UniProt P62483). In words: KvBeta enzyme negative modulators, primary screen, biochemical, NADPH fluorescence (AID 622;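 active = fluorescence slope higher than the sample average by over 3 SD, cut at about -0.22 in these data, passing the limit was not always enough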;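 also: slope of raw intensity against log time taken from 70 to 1610 s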). The settings on record: recombinant KvBeta, 4-cyanobenzaldehyde reduction, at 10 µM, stronger effect = higher value.
The target is the same in test [5]. The test is described as follows: KvBeta positive modulators, primary screen, biochemical, NADPH fluorescence (AID 623;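 active = NADPH fluorescence slope more negative than the mean of all samples by about 3 SD, 99.7% confidence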;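 also: fluorescence intensity change per second fitted from 20 to 320 s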). The settings on record: Recombinant KvBeta, NADPH fluorescence decrease slope, 10 min; at 10 µM; stronger effect = lower value.
The target of test [6] is Alpha-2C adrenergic receptor (Homo sapiens) (UniProt P18825). The test is described as follows: modulators of alpha2C/GIRK thallium flux, primary screen, cell-based, HEK293 alpha2C/GIRK1/2 (AID 624).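 Also: slope of fluorescence ratio to pre-addition baseline per second over 15 to 24 s.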 The settings on record: thallium flux BTC fluorescence, at 10 µM, actives lie on both sides.
Alpha-2C adrenergic receptor (Homo sapiens), sequence (P18825 whole entry, looked up): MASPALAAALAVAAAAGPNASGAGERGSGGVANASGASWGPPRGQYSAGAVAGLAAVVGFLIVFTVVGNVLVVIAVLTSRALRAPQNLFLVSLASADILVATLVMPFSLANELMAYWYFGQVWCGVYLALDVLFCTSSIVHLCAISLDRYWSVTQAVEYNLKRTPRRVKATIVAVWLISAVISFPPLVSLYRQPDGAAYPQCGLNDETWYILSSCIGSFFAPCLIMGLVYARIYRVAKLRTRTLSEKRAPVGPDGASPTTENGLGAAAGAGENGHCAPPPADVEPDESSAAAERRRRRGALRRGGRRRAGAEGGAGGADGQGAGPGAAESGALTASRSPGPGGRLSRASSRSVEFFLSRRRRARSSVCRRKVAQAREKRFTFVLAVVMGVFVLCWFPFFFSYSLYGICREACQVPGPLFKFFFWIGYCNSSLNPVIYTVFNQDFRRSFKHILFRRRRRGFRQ
Test [7] in a line: inhibitors of larval lipid processing in zebrafish, primary screen, whole organism, PED6 fluorescence, gall bladder and intestine (AID 686;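 active = a full or partial loss of lipid-probe fluorescence in the fish gall bladder, intestine or both, judged by eye; inactive = no fluorescence loss, or compound toxic to the fish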;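 also: larvae 5 to 7 days old with five fish per well; signal comes from phospholipase A2 cleavage of quenched PED6 carried via bile; overnight exposure to compound and PED6 before scoring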). The note with it: Zebrafish larvae PED6 lipid processing, fluorescence scoring; screened at 20 µM (by protocol). In short, it runs like this:
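system = live zebrafish larvae aged 5-7 days, whole organism | probe or stimulus = ingested quenched lipid PED6 at 100 nM | doses = 20 µM single dose | timing = overnight exposure | detection = fluorescence microscopy with visual scoring of gall bladder and intestine | read-out = visual per-well fluorescence inhibition score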

A short description of test [8]: inhibitors of Sendai virus-induced IRF3 signaling, primary screen, TLR/RLR signaling modifier project, cell-based, Sendai virus stimulus, luciferase, 10K MLSCN set (AID 602276;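 active = inhibition at or above 50% at 10 µM; inactive = inhibition below 50%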;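 also: firefly luciferase from ISG56 promoter only with Renilla not read in this screen; 0% = Sendai virus plus DMSO and 100% = medium plus DMSO without virus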). The note with it: HEK293 RL24 IRF3 luciferase reporter, at 10 µM, stronger effect = higher value. For orientation: Reporter assays use an easily measured gene product as a stand-in for the process of interest.

The nature of test [9]: inhibitors of poly I:C-induced TLR3 signaling, primary screen, cell-based, poly I:C stimulus, luciferase, 10K MLSCN set (AID 602277;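 active = inhibition of the reporter signal at or above 50%; inactive = inhibition below 50%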). The settings on record: HEK293-TLR3 RL24 IRF3 luciferase reporter, at 10 µM, stronger effect = higher value.

Voltage-gated potassium channel subunit beta-2 (Rattus norvegicus), sequence (P62483 whole entry, looked up): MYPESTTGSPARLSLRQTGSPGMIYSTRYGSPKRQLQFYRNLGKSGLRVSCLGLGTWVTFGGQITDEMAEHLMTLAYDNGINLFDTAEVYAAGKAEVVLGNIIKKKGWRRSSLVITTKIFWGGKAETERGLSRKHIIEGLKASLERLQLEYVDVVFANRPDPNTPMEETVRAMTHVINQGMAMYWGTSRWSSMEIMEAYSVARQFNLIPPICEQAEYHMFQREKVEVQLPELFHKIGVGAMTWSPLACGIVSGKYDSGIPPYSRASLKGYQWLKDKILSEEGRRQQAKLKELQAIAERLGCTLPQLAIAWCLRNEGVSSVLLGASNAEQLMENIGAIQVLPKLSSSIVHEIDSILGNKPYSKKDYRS

`CCCCc1c(O)nc(SCC(=O)Nc2ccc3c(c2)CCC3)[nH]c1=O`: in test [1], the cell count came out at 569. The inhibition – broadly, the relative decrease from the control value, in per cent – in [1] is -18.3% (inactive); in [3], -5.9% (inactive); in [8], 10.6% (inactive); in test [9], 7.8% (inactive). In addition, the inhibition of aggregation in test [2] was -3% (inactive). Further, the nuclei count in test [2] turned out to be 75.8%; in [3], 87.2%. In addition, the fluorescence slope in test [4] was -0.368 (inactive). Moreover, in test [5], the NADPH fluorescence slope was -6.1e-05 (inactive). The slope in [6] is 0.00495 (inactive). Moreover, the result in test [7] was inactive.
As for `CCc1ccc2[nH]c(=O)c(C(c3nnnn3CC3CCCO3)N3CCN4CCCC4C3)cc2c1` (stereo unspecified), the cell count in [1] was 314. For the same compound, the inhibition in [1] is 12.3% (inactive); in test [3], 13.9% (inactive); in test [8], 9.53% (inactive); in test [9] it was 4.74% (inactive). Moreover, the inhibition of aggregation in test [2] was -16.9% (inactive). Also, the nuclei count in test [2] is 107%; in test [3], 102%. Besides, in test [4], the fluorescence slope is -0.382 (inactive). Besides, the NADPH fluorescence slope in test [5] is -5.9e-05 (inactive). Moreover, the slope in test [6] is 0.00534 (inactive). Besides, in test [7], the outcome was inactive.
In the case of `Cc1cc(Br)c(S(=O)(=O)n2nnc3ccccc32)cc1C`, the cell count in test [1] turned out to be 608. The inhibition was -4.5% (inactive) in [1], 29% (inactive) in test [3], 13.1% (inactive) in test [8] and 12.1% (inactive) in test [9]. For the same compound, the inhibition of aggregation in [2] was 3.7% (inactive). Moreover, the values for the nuclei count in test [2] and in test [3] were 81.9% and 107%, respectively. In addition, the fluorescence slope in test [4] is -0.326 (inactive). The NADPH fluorescence slope in test [5] was 2.1e-05 (inactive). Further, in test [6], the slope is 0.00509 (inactive). Besides, the call in test [7] was inactive.
As to `Clc1ccc(Cl)c(-c2nn3c(Cn4cnc5ccccc54)nnc3s2)c1`, the cell count in [1] is 566. For the same compound, the inhibition in [1] was 15.8% (inactive); in [3] it was -91.4% (inactive); in [8], 13.6% (inactive); in [9], 13.1% (inactive). Moreover, the inhibition of aggregation in test [2] was -6.5% (inactive). In addition, the values for the nuclei count in [2] and in test [3] were 102% and 121%, respectively. Further, in test [4], the fluorescence slope was -0.446 (inactive). Besides, the NADPH fluorescence slope in [5] was -3.8e-05 (inactive). Further, the slope in test [6] was 0.00462 (inactive). The call in [7] was inactive.
On to `CC1Cc2ccccc2N1CC(=O)NC(=O)NCc1ccco1` (stereo unspecified), for which the cell count in test [1] was determined as 441. For the same compound, the inhibition in [1] was -2.6% (inactive); in test [3], 2.3% (inactive); in test [8], 16.6% (inactive); in [9] it was 19% (inactive). For the same compound, the inhibition of aggregation in test [2] is 9.8% (inactive). For the same compound, the results for the nuclei count in [2] and in [3] were 91.7% and 109%, respectively. In test [4], the fluorescence slope was -0.436 (inactive). In test [5], the NADPH fluorescence slope was -9.5e-06 (inactive). For the same compound, the slope in test [6] is 0.00524 (inactive). The compound was classed as inactive in [7].
For `Cc1cc(NC(=O)CSc2nc3c(c(-c4cccnc4)c2C#N)CCC3)no1`, the cell count in test [1] is 595. Further, the inhibition in test [1] was -2.9% (inactive); in test [3], 15.2% (inactive); in test [8], 0.978% (inactive); in [9], -3.11% (inactive). In test [2], the inhibition of aggregation is 0.1% (inactive). Besides, the nuclei count in test [2] amounted to 96.3%; in test [3] it was 88.6%. Moreover, in [4], the fluorescence slope was -0.337 (inactive). Further, the NADPH fluorescence slope in test [5] was -6.5e-05 (inactive). Moreover, the slope in test [6] was 0.00719 (inactive). Besides, in test [7], the outcome was inactive.
`CCOc1ccc(NS(=O)(=O)c2cc(Cl)ccc2OC)cc1`: the cell count in test [1] was determined as 279. The inhibition is -4.2% (inactive) in test [1], -147% (inactive) in test [3], 14.5% (inactive) in test [8] and 21% (inactive) in [9]. For the same compound, the inhibition of aggregation in [2] is 19.4% (inactive). Further, the nuclei count in test [2] is 95.4%; in [3] it was 129%. In [4], the fluorescence slope is -0.282 (inactive). In addition, the NADPH fluorescence slope in test [5] was 1.3e-05 (inactive). In addition, the slope in test [6] is 0.00586 (inactive). Moreover, the call in [7] was inactive.
Consider `COc1cccc(C2C(C(=O)c3cccs3)=C(O)C(=O)N2CCCn2ccnc2)c1OC` (stereo unspecified), for which the cell count in test [1] came to 406. In addition, the inhibition in [1] is -2% (inactive); in [3], -168% (inactive); in [8] it was 8.13% (inactive); in test [9], 7.94% (inactive). The inhibition of aggregation in [2] is 12.6% (inactive). Moreover, the nuclei count in [2] was determined as 96.7%; in test [3] it was 106%. Besides, the fluorescence slope in test [4] is -0.341 (inactive). Also, the NADPH fluorescence slope in test [5] is -6.6e-05 (inactive). Besides, the slope in test [6] is 0.0053 (inactive). The compound was called inactive in test [7].
`CCSCc1nnc(SCC(=O)Nc2cccc(SC)c2)n1C`: the cell count in test [1] turned out to be 492. Moreover, the inhibition in [1] is -5.8% (inactive); in test [3], -43.2% (inactive); in test [8], 9.84% (inactive); in [9], 18.9% (inactive). In test [2], the inhibition of aggregation is 0.2% (inactive). Besides, the nuclei count in test [2] amounted to 101%; in test [3] it was 147%. For the same compound, the fluorescence slope in test [4] is -0.452 (inactive). The NADPH fluorescence slope in [5] was -4.6e-05 (inactive). Moreover, in test [6], the slope is 0.00484 (inactive). Also, in test [7], the call was inactive.
On to `Cc1cc(C)nc(-n2nc(C)cc2NC(=O)c2ccc(Br)o2)n1`, for which, in test [1], the cell count was 442. The inhibition was -7.3% (inactive) in test [1], 21.7% (inactive) in [3], -4.98% (inactive) in [8] and 20.1% (inactive) in test [9]. For the same compound, in test [2], the inhibition of aggregation was 18.7% (inactive). Besides, the nuclei count in test [2] came to 90.1%; in test [3] it was 105%. Besides, the fluorescence slope in [4] is -0.374 (inactive). In test [5], the NADPH fluorescence slope is -5.8e-05 (inactive). Also, in test [6], the slope was 0.00507 (inactive). In [7], the call was inactive.
Take `O=C(NCC1CCCO1)c1cc(-c2ccncc2)nc2ccc(S(=O)(=O)N3CCOCC3)cc12` (stereo unspecified): the cell count in test [1] came to 878. Besides, the inhibition is 2.1% (inactive) in [1], -91% (inactive) in test [3], 10.6% (inactive) in [8] and 10.8% (inactive) in test [9]. Besides, the inhibition of aggregation in test [2] is -9.7% (inactive). In addition, the nuclei count in test [2] came out at 106%; in test [3], 129%. Also, in [4], the fluorescence slope is -0.387 (inactive). For the same compound, the NADPH fluorescence slope in [5] is -9.2e-05 (inactive). Further, in test [6], the slope was 0.00498 (inactive). In addition, the call in [7] was inactive.
Consider `COc1ccccc1C1N(c2ccc(F)cc2)C(=O)C2CCCN21` (stereo unspecified), for which the cell count in test [1] is 429. Moreover, the inhibition was -3.9% (inactive) in [1], 27.9% (inactive) in test [3], 9.07% (inactive) in test [8] and 14.8% (inactive) in [9]. The inhibition of aggregation in [2] is 7.1% (inactive). The figures for the nuclei count in test [2] and in test [3] were 84.3% and 91.4%, respectively. Further, the fluorescence slope in test [4] is -0.377 (inactive). Besides, the NADPH fluorescence slope in test [5] is -7.5e-05 (inactive). Also, in test [6], the slope is 0.00544 (inactive). The compound was called inactive in test [7].
`COc1ccc(NC(=O)CC2CCCCC2)cc1OC`: the cell count in [1] was 258. Also, the inhibition was -5.5% (inactive) in test [1], -69.1% (inactive) in [3], -6.37% (inactive) in test [8] and -23% (inactive) in test [9]. For the same compound, in test [2], the inhibition of aggregation is -4.8% (inactive). Also, the nuclei count in test [2] came out at 91.1%; in [3], 99.7%. Moreover, the fluorescence slope in [4] is -0.356 (inactive). In test [5], the NADPH fluorescence slope was -2.3e-05 (inactive). Further, in test [6], the slope is 0.00718 (inactive). For the same compound, the call in [7] was inactive.
